# From ChEMBL document CHEMBL1122686, “Troponoids. 6. Troponylpiperazines: a new class of dopamine agonists” (1984)
# Activity calls are given as the source filed them. The rule behind the calls is not given here.
# Experiments:
# Rattus norvegicus [1] = assay: Inhibition of the 6-OHDA-induced Hypokinesia in rat, at 50 mg/Kg sc, expressed as cumulative ambulation score; inactive; format: functional, organism-based
# Summary of the method: (§1)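 Male Sprague-Dawley rats (~280 g), anesthetized with pentobarbital, got 6-OHDA (26 µg/4 µL) bilaterally into the anterolateral hypothalamus. Four days later, only near-akinetic rats in a 36-square open field were used. Doses were free base, given sc in distilled water or Tween 80 suspension. Ambulation (all four limbs in one square) was scored in six 2-min periods at 15–120 min, then summed.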
# Rattus norvegicus [2] = assay: Inhibition of the 6-OHDA-induced Hypokinesia in rat, at 50 mg/Kg sc, expressed as cumulative ambulation score; format: functional; summary of the method: as §1
# Rattus norvegicus [3] = assay: Percent decrease on dopamine agonist-induced rotation in unilaterally 6-OH-DA-lesioned rat at 0.25 mg/kg; format: functional
# Summary of the method: (§2)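 Rats were unilaterally 6-OHDA-lesioned and apomorphine-screened for rotation. Haloperidol (0.1, 0.25 or 0.5 mg/kg ip) or vehicle was given 1 h before the DA agonist (75 mg/kg sc). Total contralateral turns were counted automatically in rotometers (mean ± SEM). Percent decrease was taken relative to vehicle pretreatment, with significance by Student's t test.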
# Rattus norvegicus [4] = assay: Effect on dopamine agonist-induced rotation in unilaterally 6-OH-DA-lesioned rat at 0.5 mg/kg, ip; Compound 35 was injected subcutaneously at 75 mg/kg; format: functional; summary of the method: as §2
# Rattus norvegicus [5] = assay: Drug pretreatment vs. vehicle pretreatment; statistical analysis by Student''s t test at 0.1 mg/kg; NS-Not Significant; format: functional, organism-based; parameters: dose 0.1 mg/kg; summary of the method: as §2
# Rattus norvegicus [6] = assay: Effect on dopamine agonist-induced rotation in unilaterally 6-OH-DA-lesioned rat at 0.25 mg/kg, ip; Compound 35 was injected subcutaneously at 75 mg/kg; format: functional; summary of the method: as §2
# Rattus norvegicus [7] = assay: Effect on dopamine agonist-induced rotation in unilaterally 6-OH-DA-lesioned rat at 0.1 mg/kg, ip; Compound 35 was injected subcutaneously at 75 mg/kg; format: functional; summary of the method: as §2
# Rattus norvegicus [8] = assay: Percent decrease on dopamine agonist-induced rotation in unilaterally 6-OH-DA-lesioned rat at 0.5 mg/kg; format: functional; summary of the method: as §2
# Rattus norvegicus [9] = assay: Percent decrease on dopamine agonist-induced rotation in unilaterally 6-OH-DA-lesioned rat at 0.1 mg/kg; format: functional; summary of the method: as §2
# Rattus norvegicus [10] = assay: Inhibition of the 6-OHDA-induced Hypokinesia in rat, at 25 mg/Kg sc, expressed as cumulative ambulation score; format: functional; summary of the method: as §1
# Rattus norvegicus [11] = assay: Rotational behavior induced by the compound in rat with a unilateral 6-OHDA-induced lesion of the Nigro-striatal dopamine, at 25 mg/Kg sc; duration of activity=5 hr; format: functional
# Rattus norvegicus [12] = assay: Rotational behavior induced by the compound in rat with a unilateral 6-OHDA-induced lesion of the Nigro-striatal dopamine, at 75 mg/Kg sc; duration of activity=9 hr; format: functional
# Rattus norvegicus [13] = assay: Rotational behavior induced by the compound in rat with a unilateral 6-OHDA-induced lesion of the Nigro-striatal dopamine, at 50 mg/Kg sc, duration of activity=6 hr; format: functional
# Rattus norvegicus [14] = species: Rattus norvegicus; assay: Duration of activity in rat; format: functional
# Summary of the method: (§3)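 Rats (~250 g at surgery, pentobarbital 40 mg/kg ip) received unilateral 6-OHDA (8 µg in 3 µL) to lesion the nigrostriatal pathway. At 3–4 weeks, rats turning 8–10 times/min after apomorphine 0.25 mg/kg sc were selected. They were housed singly, food-restricted to 350–400 g, dosed sc (free base) in groups of 4–8, and placed at once in automatic rotometers. Total contralateral turns (mean ± SEM) and duration of action (h) were recorded.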
# Rattus norvegicus [15] = assay: Rotational behavior induced by the compound in rat with a unilateral 6-OHDA-induced lesion of the Nigro-striatal dopamine, at 25 mg/Kg sc; duration of activity=4 hr; format: functional; summary of the method: as §3
# Rattus norvegicus [16] = assay: Rotational behavior induced by the compound in rat with a unilateral 6-OHDA-induced lesion of the Nigro-striatal dopamine, at 75 mg/Kg sc; format: functional; summary of the method: as §3
# Rattus norvegicus [17] = assay: Rotational behavior induced by the compound in rat with a unilateral 6-OHDA-induced lesion of the Nigro-striatal dopamine, at 50 mg/Kg sc; duration of activity=6 hr; format: functional; summary of the method: as §3
# Rattus norvegicus [18] = assay: Inhibition of the 6-OHDA-induced Hypokinesia in rat, at 25 mg/Kg sc, expressed as cumulative ambulation score; inactive; format: functional, organism-based; summary of the method: as §1
# Rattus norvegicus [19] = assay: Rotational behavior induced by the compound in rats with a unilateral 6-OHDA-induced lesion of the Nigro-striatal dopamine, at 50 mg/Kg sc; duration of activity=6 hr; format: functional; summary of the method: as §3
# Rattus norvegicus [20] = assay: Rotational behavior induced by the compound in rats with a unilateral 6-OHDA-induced lesion of the Nigro-striatal dopamine, at 8 mg/Kg sc; format: functional; summary of the method: as §3
# Rattus norvegicus [21] = species: Rattus norvegicus; assay: Duration of activity was determined; format: functional; summary of the method: as §3
# Rattus norvegicus [22] = assay: Inhibition of the 6-OHDA-induced Hypokinesia in rat, at 10 mg/Kg sc, expressed as cumulative ambulation score; format: functional; summary of the method: as §1
structure (smiles),measurement,setting,value
CC(=O)NCCN1CCN(c2cccccc2=O)CC1,Score,Rattus norvegicus [1],inactive
CN1CCC(c2cccccc2=O)CC1,Score,Rattus norvegicus [1],inactive
O=c1cccccc1N1CCN(CCOc2ccccc2)CC1,Score,Rattus norvegicus [1],inactive
CCCN1CCN(c2cccccc2=O)CC1,Score,Rattus norvegicus [2],159
O=C1CCCCCC1N1CCN(CCO)CC1 (stereo not given),Score,Rattus norvegicus [1],inactive
O=C(CCCN1CCC(O)(c2ccc(Cl)cc2)CC1)c1ccc(F)cc1 [HALOPERIDOL],Decrease,Rattus norvegicus [3],-56%
same,Total no. of turns,Rattus norvegicus [4],567
same,P,Rattus norvegicus [5],inactive
same,Total no. of turns,Rattus norvegicus [6],1055
same,Total no. of turns,Rattus norvegicus [7],1626
same,Decrease,Rattus norvegicus [8],-77%
same,Decrease,Rattus norvegicus [9],-33%
CC(O)CN1CCN(c2cccccc2=O)CC1 (stereo not given),Score,Rattus norvegicus [10],190
same,Score,Rattus norvegicus [2],400
CN1CCN(c2cccccc2=O)CC1.O=C(O)/C=C\C(=O)O,Score,Rattus norvegicus [11],551
same,Score,Rattus norvegicus [12],2842
same,Score,Rattus norvegicus [2],278
same,Score,Rattus norvegicus [13],1814
same,Duration of action,Rattus norvegicus [14],9 h
O=c1cccccc1N1CCN(CCO)CC1,Score,Rattus norvegicus [10],88
same,Score,Rattus norvegicus [15],369
same,Score,Rattus norvegicus [2],187
same,Score,Rattus norvegicus [16],4582
same,Duration of action,Rattus norvegicus [14],12 h
same,Score,Rattus norvegicus [17],1378
O=c1cccccc1N1CCNCC1,Score,Rattus norvegicus [2],55
CCOCCN1CCN(c2cccccc2=O)CC1.O=C(O)/C=C\C(=O)O,Score,Rattus norvegicus [2],67
CCN1CCN(c2cccccc2=O)CC1,Score,Rattus norvegicus [2],70
CN1CCCN(c2cccccc2=O)CC1,Score,Rattus norvegicus [1],inactive
CC(C)(C)N1CCN(c2cccccc2=O)CC1,Score,Rattus norvegicus [1],inactive
CC(C)(C)C(=O)OCCN1CCN(c2cccccc2=O)CC1.O=C(O)/C=C\C(=O)O,Score,Rattus norvegicus [2],137
Br.O=c1c(Br)ccccc1N1CCN(CCO)CC1,Score,Rattus norvegicus [2],136
CC(C)N1CCN(c2cccccc2=O)CC1,Score,Rattus norvegicus [2],431
O=c1ccc(Cl)ccc1N1CCN(CCO)CC1,Score,Rattus norvegicus [1],inactive
OCCN1CCN(c2ccccc2)CC1,Score,Rattus norvegicus [1],inactive
CC1CCN(c2cccccc2=O)CC1,Score,Rattus norvegicus [1],inactive
CC(CO)N1CCN(c2cccccc2=O)CC1 (stereo not given),Score,Rattus norvegicus [18],inactive
CN1CCN(c2ccccc2)CC1,Score,Rattus norvegicus [1],inactive
NC(=O)CN1CCN(c2cccccc2=O)CC1,Score,Rattus norvegicus [1],inactive
CC(=O)OCCN1CCN(c2cccccc2=O)CC1,Score,Rattus norvegicus [10],106
same,Score,Rattus norvegicus [15],743
same,Score,Rattus norvegicus [2],232
same,Score,Rattus norvegicus [16],3640
same,Duration of action,Rattus norvegicus [14],10 h
same,Score,Rattus norvegicus [19],1485
O=c1cccccc1N1CCN(CCCO)CC1,Score,Rattus norvegicus [2],71
CC(O)C(C)N1CCN(c2cccccc2=O)CC1 (stereo not given),Score,Rattus norvegicus [18],inactive
O=c1cccccc1N1CCN(CC(O)CO)CC1 (stereo not given),Score,Rattus norvegicus [2],58
N#CCN1CCN(c2cccccc2=O)CC1,Score,Rattus norvegicus [2],126
CCCCN1CCN(c2cccccc2=O)CC1,Score,Rattus norvegicus [1],inactive
CC(C)C[C@H]1C(=O)N2CCC[C@H]2[C@]2(O)O[C@](NC(=O)[C@@H]3C=C4c5cccc6[nH]c(Br)c(c56)C[C@H]4N(C)C3)(C(C)C)C(=O)N12 [BROMOCRIPTINE],Score,Rattus norvegicus [20],4868
same,Duration of action,Rattus norvegicus [21],18 h
same,Score,Rattus norvegicus [22],112
CC(C)CN1CCN(c2cccccc2=O)CC1.O=C(O)/C=C\C(=O)O,Score,Rattus norvegicus [10],372
CCOC(=O)CN1CCN(c2cccccc2=O)CC1,Score,Rattus norvegicus [1],inactive
